Data taken from ChEMBL document CHEMBL1208665, “Discovery of new 1,3,5-triazine scaffolds with potent activity against Mycobacterium tuberculosis H37Rv” (Eur J Med Chem, 2010).
Converted amounts (≈) assume the structure as drawn.

Assays:
[1] = system: Mycobacterium tuberculosis; experiment: Antimycobacterial activity against Mycobacterium tuberculosis H37Rv […] after 4 weeks; assay type: functional
Summary of the method: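 Agar-slant dilution against H37Rv. Compounds from 1.0 mg/mL DMSO stock, two-fold serial dilutions, were incorporated into OADC-supplemented medium (2 mL/tube final) and solidified slanted. Inoculum spread on the surface, incubated 37 °C for 4 weeks. Drug-free tubes served as control. MIC is the lowest concentration giving complete growth inhibition relative to the inoculum used.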

Vero = experiment: (§1) Cytotoxicity against Vero cells after 24 hrs by MTS assay; assay type: cell-based; details: chlorocebus sabaeus, vero, 24 h
Summary of the method: (§2)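 VERO cells were seeded at 20,000/well in MEM + 10% FBS with antibiotics and left to adhere overnight at 37 °C, 5% CO₂. Compound dilutions were added in MEM + 10% FBS for 24 h, with DMSO as negative control and a known toxic compound as positive control. Read-out was MTS, 2 h, A490, with DMSO wells taken as 100% survival.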

[2] = Cytotoxicity against mouse BMDM after 48 hrs by MTS assay; assay type: cell-based; details: for Activity: bmdm, 48 h
Summary of the method: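 Mouse femur bone marrow was flushed with DMEM + 10% FBS, 15% L-929 conditioned supernatant and non-essential amino acids. Cells were plated at 10⁵/well, medium was changed every 3rd day, and cells were used at day 5. Compounds were added in antibiotic-free FBS-DMEM for 48 h at 37 °C, 5% CO₂. Read-out was MTS, 2 h, A490, with DMSO wells taken as 100% survival.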

[3] = as §1; assay type: cell-based; details: chlorocebus sabaeus, Vero cells; read-out: MIC; summary of the method: as §2

SMILES	MIC [1] [µg/mL]	also measured
COc1ccc(-c2cc(SC)nc(Nc3nc(N4CCN(C)CC4)nc(N4CCN(C)CC4)n3)n2)cc1OC	> 12.5	–
CCCCNc1nc(NCCCC)nc(Nc2nc(SC)cc(-c3cc(OC)c(OC)c(OC)c3)n2)n1	> 12.5	–
CCCNC1COCCN1c1nc(N2CCc3ccccc3C2)nc(N2CCc3ccccc3C2)n1 (stereo not drawn)	> 12.5	–
CC(C)(C)Nc1nc(NNC(=O)c2ccncc2)nc(Nc2ccccc2)n1	> 12.5	–
CC(C)(C)Nc1nc(NC(C)(C)C)nc(N2CCCCC2)n1	> 12.5	–
CCCNC1COCCN1c1nc(Nc2nc(SC)cc(-c3cc(OC)c(OC)c(OC)c3)n2)nc(N2CCOCC2NCCC)n1 (stereo not drawn)	12.5 (≈ 18.6 µM)	–
CCNc1nc(NCC)nc(N2CCCCC2)n1	> 12.5	–
CCCNc1nc(NCCC)nc(Nc2nc(SC)cc(-c3ccc(OC)c(OC)c3)n2)n1	> 12.5	–
CCCNc1nc(NCCC)nc(N2CCCc3ccccc32)n1	> 12.5	–
CC(C)(C)Nc1nc(NNC(=O)c2ccncc2)nc(N2CCCCC2)n1	6.25 (≈ 16.9 µM)	–
CCN(CC)CCNc1nc(N2CCc3ccccc3C2)nc(N2CCc3ccccc3C2)n1	> 12.5	–
CCN1CCN(c2nc(Nc3nc(SC)cc(-c4ccc(OC)c(OC)c4)n3)nc(N3CCN(CC)CC3)n2)CC1	12.5 (≈ 21.5 µM)	–
CCN(CC)CCNc1nc(NCCN(CC)CC)nc(N2CCCc3ccccc32)n1	> 12.5	–
COc1ccc(-c2cc(SC)nc(Nc3nc(N4CCOCC4)nc(N4CCOCC4)n3)n2)cc1OC	> 12.5	–
O=C(NNc1nc(N2CCCCC2)nc(N2CCCCC2)n1)c1ccncc1	6.25 (≈ 16.3 µM)	–
O=C(NNc1nc(Nc2ccccc2)nc(Nc2ccccc2)n1)c1ccncc1	> 12.5	–
CC(C)Nc1nc(NC(C)C)nc(N2CCCCC2)n1	12.5 (≈ 44.9 µM)	–
COc1cc(-c2cc(SC)nc(Nc3nc(N4CCOCC4)nc(N4CCOCC4)n3)n2)cc(OC)c1OC	> 12.5	–
COc1cc(-c2cc(SC)nc(Nc3nc(NC(C)C)nc(NC(C)C)n3)n2)cc(OC)c1OC	3.12 (≈ 6.23 µM)	Activity (Vero): Toxic; Activity [2]: Toxic
CC(C)(C)Nc1nc(NC(C)(C)C)nc(N2CCCc3ccccc32)n1	> 12.5	–
CC(C)Nc1nc(NNC(=O)c2ccncc2)nc(Nc2ccccc2)n1	6.25 (≈ 17.2 µM)	–
CCNC1CN(c2cc(-c3cc(OC)c(OC)c(OC)c3)nc(N)n2)CCO1 (stereo not drawn)	> 12.5	–
c1ccc2c(c1)CCCN2c1nc(N2CCOCC2)nc(N2CCCc3ccccc32)n1	> 12.5	–
O=C(NNc1nc(Nc2ccccc2)nc(N2CCOCC2)n1)c1ccncc1	1.56 (≈ 3.98 µM)	Activity (Vero): Non-toxic; Activity [2]: Non-toxic
CN1CCN(c2nc(N3CCc4ccccc4C3)nc(N3CCc4ccccc4C3)n2)CC1	6.25 (≈ 14.2 µM)	–
CCNC1CN(c2nc(N3CCc4ccccc4C3)nc(N3CCc4ccccc4C3)n2)CCO1 (stereo not drawn)	3.12 (≈ 6.62 µM)	Activity (Vero): Non-toxic; Activity [2]: Toxic

SMILES	MIC [1] [µg/mL]	also measured
CCN(CC)CCNc1cc(-c2cc(OC)c(OC)c(OC)c2)nc(N)n1	> 12.5	–
O=C(NNc1nc(Nc2ccccc2)nc(N2CCCCC2)n1)c1ccncc1	> 12.5	–
c1ccc2c(c1)CCN(c1nc(N3CCOCC3)nc(N3CCc4ccccc4C3)n1)C2	> 12.5	–
COc1cc(-c2cc(SC)nc(Nc3nc(N4CCN(C)CC4)nc(N4CCN(C)CC4)n3)n2)cc(OC)c1OC	12.5 (≈ 21.5 µM)	–
CN(C)CCNc1nc(NCCN(C)C)nc(N2CCCCC2)n1	> 12.5	–
O=C(NNc1nc(N2CCc3ccccc3C2)nc(N2CCc3ccccc3C2)n1)c1ccncc1	3.12 (≈ 6.52 µM)	Activity (Vero): Non-toxic; Activity [2]: Toxic
CCNC1CN(c2nc(N3CCCCC3)nc(N3CCOC(NCC)C3)n2)CCO1 (stereo not drawn)	> 12.5	–
COc1cc(-c2cc(N3CCCCC3)nc(N)n2)cc(OC)c1OC	> 12.5	–
COc1cc(-c2cc(SC)nc(Nc3nc(NC(C)(C)C)nc(NC(C)(C)C)n3)n2)cc(OC)c1OC	3.12 (≈ 5.9 µM)	Activity (Vero): Non-toxic; Activity [2]: Toxic
COc1ccc(-c2cc(SC)nc(Nc3nc(N4CCCCC4)nc(N4CCCCC4)n3)n2)cc1OC	> 12.5	–
COc1ccc(-c2cc(SC)nc(Nc3nc(NCCN(C)C)nc(NCCN(C)C)n3)n2)cc1OC	6.25 (≈ 11.8 µM)	–
CCCCNc1cc(-c2cc(OC)c(OC)c(OC)c2)nc(N)n1	> 12.5	–
COc1ccc(-c2cc(SC)nc(Nc3nc(NC(C)(C)C)nc(NC(C)(C)C)n3)n2)cc1OC	6.25 (≈ 12.5 µM)	–
O=C(NNc1nc(Nc2ccccc2)nc(NC2CCCCC2)n1)c1ccncc1	6.25 (≈ 15.5 µM)	–
CC(C)(C)Nc1nc(NNC(=O)c2ccncc2)nc(N2CCCc3ccccc32)n1	3.12 (≈ 7.46 µM)	–
O=C(NNc1nc(Nc2ncccn2)nc(N2CCCCC2)n1)c1ccncc1	3.12 (≈ 7.95 µM)	Activity (Vero): Non-toxic; Activity [2]: Non-toxic
CC(C)Nc1nc(NNC(=O)c2ccncc2)nc(N2CCc3ccccc3C2)n1	3.12 (≈ 7.71 µM)	Activity (Vero): Non-toxic; Activity [2]: Non-toxic
CCCNC1COCCN1c1nc(Nc2nc(SC)cc(-c3ccc(OC)c(OC)c3)n2)nc(N2CCOCC2NCCC)n1 (stereo not drawn)	> 12.5	–
CCCNC1COCCN1c1nc(N2CCCc3ccccc32)nc(N2CCCc3ccccc32)n1 (stereo not drawn)	> 12.5	–
CCCCNc1nc(NNC(=O)c2ccncc2)nc(N2CCc3ccccc3C2)n1	3.12 (≈ 7.46 µM)	Activity (Vero): Non-toxic; Activity [2]: Non-toxic
CCCNc1nc(NCCC)nc(N2CCCCC2)n1	12.5 (≈ 44.9 µM)	MCC at 24 h [3]: > 12.5 µg/mL; MCC at 48 h ([2]; BMDM (bone marrow-derived macrophages), read-out: MIC): > 12.5 µg/mL
CC(C)Nc1nc(NNC(=O)c2ccncc2)nc(N2CCCCC2)n1	3.12 (≈ 8.75 µM)	Activity (Vero): Non-toxic; Activity [2]: Non-toxic
CC(C)(C)Nc1nc(N2CCc3ccccc3C2)nc(N2CCc3ccccc3C2)n1	> 12.5	–
CC(C)Nc1nc(NNC(=O)c2ccncc2)nc(N2CCCc3ccccc32)n1	3.12 (≈ 7.71 µM)	Activity (Vero): Non-toxic; Activity [2]: Non-toxic
CCCNC1COCCN1c1cc(-c2cc(OC)c(OC)c(OC)c2)nc(N)n1 (stereo not drawn)	> 12.5	–
CC(C)(C)Nc1nc(NNC(=O)c2ccncc2)nc(N2CCc3ccccc3C2)n1	3.12 (≈ 7.46 µM)	Activity (Vero): Non-toxic; Activity [2]: Toxic

SMILES	MIC [1] [µg/mL]	also measured
CCNC1CN(c2nc(N3CCCc4ccccc43)nc(N3CCCc4ccccc43)n2)CCO1 (stereo not drawn)	> 12.5	–
CCN(CC)CCNc1nc(N2CCCc3ccccc32)nc(N2CCCc3ccccc32)n1	> 12.5	–
NNC(=O)c1ccncc1 [ISONIAZID]	0.025 (≈ 0.182 µM)	Activity (Vero): Non-toxic; Activity [2]: Non-toxic
CCCCNc1nc(NNC(=O)c2ccncc2)nc(Nc2ccccc2)n1	6.25 (≈ 16.5 µM)	–
O=C(NNc1nc(N2CCCCC2)nc(N2CCc3ccccc3C2)n1)c1ccncc1	3.12 (≈ 7.25 µM)	Activity (Vero): Non-toxic; Activity [2]: Toxic
CN1CCN(c2nc(N3CCCc4ccccc43)nc(N3CCCc4ccccc43)n2)CC1	> 12.5	–
CCCCNc1nc(NNC(=O)c2ccncc2)nc(N2CCCc3ccccc32)n1	6.25 (≈ 14.9 µM)	–
CCN1CCN(c2nc(Nc3nc(SC)cc(-c4cc(OC)c(OC)c(OC)c4)n3)nc(N3CCN(CC)CC3)n2)CC1	12.5 (≈ 20.5 µM)	–
O=C(NNc1nc(N2CCOCC2)nc(N2CCCc3ccccc32)n1)c1ccncc1	3.12 (≈ 7.21 µM)	Activity (Vero): Non-toxic; Activity [2]: Non-toxic
CC(C)(C)Nc1nc(N2CCCc3ccccc32)nc(N2CCCc3ccccc32)n1	> 12.5	–
CN(C)CCNc1nc(NCCN(C)C)nc(N2CCCc3ccccc32)n1	> 12.5	–
CC(C)Nc1nc(NC(C)C)nc(N2CCCc3ccccc32)n1	> 12.5	–
CCN(CC)CCNc1nc(NCCN(CC)CC)nc(Nc2nc(SC)cc(-c3ccc(OC)c(OC)c3)n2)n1	6.25 (≈ 10.7 µM)	–
CCN(CC)CCNc1nc(NCCN(CC)CC)nc(N2CCCCC2)n1	> 12.5	–
CCCCNc1nc(NNC(=O)c2ccncc2)nc(N2CCCCC2)n1	3.12 (≈ 8.42 µM)	Activity (Vero): Non-toxic; Activity [2]: Non-toxic
COc1cc(-c2cc(SC)nc(Nc3nc(N4CCCCC4)nc(N4CCCCC4)n3)n2)cc(OC)c1OC	6.25 (≈ 11.3 µM)	–
COc1cc(-c2cc(N3CCOCC3)nc(N)n2)cc(OC)c1OC	> 12.5	–
CCN(CC)CCNc1nc(N)nc(Nc2nc(SC)cc(-c3cc(OC)c(OC)c(OC)c3)n2)n1	> 12.5	–
COc1cc(-c2cc(N3CCN(C)CC3)nc(N)n2)cc(OC)c1OC	> 12.5	–
CCNc1nc(NCC)nc(N2CCCc3ccccc32)n1	> 12.5	–
COc1ccc(-c2cc(SC)nc(Nc3nc(NC(C)C)nc(NC(C)C)n3)n2)cc1OC	12.5 (≈ 26.6 µM)	–
NN(C(=O)c1ccncc1)c1nc(Nc2ccccc2)nc(N(N)C(=O)c2ccncc2)n1	> 12.5	–
CCCNc1nc(NCCC)nc(Nc2nc(SC)cc(-c3cc(OC)c(OC)c(OC)c3)n2)n1	> 12.5	–
CCNC1CN(c2nc(Nc3nc(SC)cc(-c4ccc(OC)c(OC)c4)n3)nc(N3CCOC(NCC)C3)n2)CCO1 (stereo not drawn)	> 12.5	–
